UBC9 SUMO inh – SUMOylation inhibition; HTRF SUMOylation assay, SAE1/SAE2 + UBC9, in vitro; P63279; 290,000 tested, 0.36% active; inhibition, % at 35 µM; in the data active = inhibition above about 50%, passing the limit was not always enough; inconclusive = no clear call, values can overlap the other calls
Target sequence (P63279 whole entry, looked up): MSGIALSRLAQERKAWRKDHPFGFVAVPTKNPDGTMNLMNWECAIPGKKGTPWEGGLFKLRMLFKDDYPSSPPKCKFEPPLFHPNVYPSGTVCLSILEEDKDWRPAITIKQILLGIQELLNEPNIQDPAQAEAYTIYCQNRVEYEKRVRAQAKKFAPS
IMP-1 inhibitor – inhibitors of Pseudomonas aeruginosa IMP-1 metallo-beta-lactamase | 290,000 tested, 0.45% active | purified IMP-1, nitrocefin hydrolysis, epi-absorbance fluorescence | AID 1556 | inhibition, % at 5.6 µM;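 active = inhibition above the mean plus 3 SD of all compounds in the same screening run, cut at about 4.5% in these data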
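Material – recombinant IMP-1 enzyme, purified · Amount – IMP-1 0.2 nM before substrate addition · Medium – HEPES buffer pH 7.1 with ZnSO4 and Brij 35 · Timing – 25 °C, 15 min preincubation, 25 min reaction · Measured by – plate fluorescence quenching by hydrolysis product, ex 480/em 530 nm · Read-out – percent enzyme inhibition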
DNA FID counter – displaces DNA intercalator in HCV helicase counter-screen | DNA fluorescent intercalator displacement, fluorescence | inhibition, % at 7.9 µM | 290,000 tested, 0.17% active | AID 1845; in the data active = inhibition above about 37%;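 also: higher means more ethidium bromide displaced from hairpin DNA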
HCV NS3 hel inh – blocks Hepatitis C virus NS3 helicase unwinding | NS3 helicase DNA unwinding, Cy5 molecular beacon fluorescence | inhibition, % at 10.9 µM | 290,000 tested, 0.56% active;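 active = inhibition above the mean of all tested compounds plus 3 SD, set per campaign, cut at about 35% in these data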
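Assay system: hepatitis C virus NS3 helicase domain fragment enzyme. Also added: annealed dual-labelled DNA beacon duplex, ATP-started. Timing: 1 h reaction at 25 °C, ATP-initiated. Technique: Cy5 fluorescence at 0 and 60 min, beacon hairpin quenching. Evaluation: % inhibition of unwinding. Replication: one well per compound.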
VIM-2 inhibitor – blocks Pseudomonas aeruginosa VIM-2 metallo-beta-lactamase; purified VIM-2, nitrocefin hydrolysis, epi-absorbance fluorescence; inhibition, % at 5.6 µM; 290,000 tested, 0.89% active; AID 1527;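 active = inhibition above the mean of all tested compounds plus 3 SD, cutoff set per screening run, cut at about 7.5% in these data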;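 also: red hydrolysis product quenches plate fluorescence so inhibitors raise well fluorescence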
A number is an active result; n = inactive; u = inconclusive; x = no result given. An excerpt weighted towards active compounds, which were near 2.1% of everything screened.

SMILES	UBC9 SUMO inh	IMP-1 inhibitor	DNA FID counter	HCV NS3 hel inh	VIM-2 inhibitor
O=C1OC(Nc2cc(Br)cc3cccnc23)c2ccccc21 (stereo not given)	88	n	n	n	n
Cc1nn2c(c1-c1ccccc1)NC1=C(C(=O)CCC1)C2c1ccccc1 (stereo not given)	n	n	n	n	n
COc1ccc(C2CC(c3ccccc3)=NN2C(=O)c2cccs2)cc1 (stereo not given)	n	n	n	n	n
NCCNc1ccc([N+](=O)[O-])c(Sc2nc3ccccc3[nH]2)c1	n	n	n	n	n
COCCC(=O)N1CCC(Oc2ccc(C(=O)N3CCCCC3CCO)cc2)CC1 (stereo not given)	n	n	n	n	n
Cc1cc2cc(CN(CCN(C)C)C(=S)NCc3ccco3)c(=O)[nH]c2cc1C	n	n	n	n	n
Fc1ccc(-n2c(-c3cccs3)nc3nc4ccccc4nc32)cc1	n	n	n	n	n
Fc1ccc2[nH]c3c(NCc4ccccc4)ncnc3c2c1	n	n	n	n	n
Cc1ccc(NC(=O)NNS(=O)(=O)c2ccc(Br)cc2)cc1	n	n	n	n	n
Cc1cc2n(c(=O)c1C#N)CCCN2c1cccc(Cl)c1	n	n	n	n	10
CC1CCN(Cc2c(C(=O)N/N=C/c3cc(Br)ccc3O)nnn2-c2nonc2N)CC1	76	n	n	n	n
Nc1nc(Nc2ccccc2F)nc(NCCO)c1[N+](=O)[O-]	n	n	n	n	n
S=c1[nH]nc(-c2ccccc2Cl)n1Cc1ccccc1	n	n	n	n	n
O=C(O)C1=C[C@H](c2csc3ccccc23)C[C@H](OCCCCO)O1	n	n	n	n	9.5
Fc1cccc(-n2c(-c3cccs3)nc3nc4ccccc4nc32)c1	55	n	n	n	n
CC1CCCN(S(=O)(=O)c2cc3c4c(c2)C(C)C(=O)N4CCC3)C1 (stereo not given)	x	n	n	n	n
NC(=O)c1ccc(NC(=O)CCC(=O)c2cccs2)cc1	n	5.0	n	n	n
COc1ccc(C2C3=C(CCCC3=O)Nc3c(-c4ccccc4)c(C)nn32)cc1 (stereo not given)	51	n	n	n	n
c1csc(-c2nnc(N3CCCCCC3)c3ccccc23)c1	n	n	n	n	n
Cc1ccc(S(=O)(=O)N2CCN(CC(=O)N(CC(C)C)c3c(N)n(CC(C)C)c(=O)[nH]c3=O)CC2)c(C)c1	n	n	n	n	n
C[n+]1ccc(/C=C/c2ccc(Br)cc2)cc1	n	8.3	n	n	n
C=CCOc1ccc(CN(C)CC(=O)Nc2ccc3c(c2)CCC3)cc1	n	n	37	n	n
COc1ccc(-c2ccc(NCCN3CCOCC3)nn2)cc1OC	n	n	n	n	n
Nc1c(C(=O)c2ccccc2)sc2nsc(SCCN3CCCC3)c12	n	n	n	n	8.3
COc1ccc(Nc2nc(-c3ccncc3)nc3ccccc23)cc1	n	n	n	n	11
SMILES	UBC9 SUMO inh	IMP-1 inhibitor	DNA FID counter	HCV NS3 hel inh	VIM-2 inhibitor
O=C(CC1SC(=O)N(c2ccccc2)C1=O)Nc1ccc(Cl)cc1 (stereo not given)	n	n	n	n	n
Cn1ccc(C(=O)OCC(=O)Nc2ccccc2Cl)n1	n	n	n	n	n
CCOC(=O)C(NC=O)(NC(C)(C)C)C(=O)OCC	n	4.8	n	n	n
CCN1CCN(Cc2c(O)ccc3c2O/C(=C\c2ccc(C)cc2)C3=O)CC1	n	n	n	n	8.8
Cc1cc(C(=O)CSc2nc(N)cc(N)n2)c(C)n1C1CC1	51	n	n	n	n
CN(C)CCCN1C(=O)c2oc3ccc(Cl)cc3c(=O)c2C1c1cccnc1 (stereo not given)	n	6.4	n	n	n
COc1cccc(Nc2nc(-c3sc(NC(=O)CC(C)C)nc3C)cs2)c1	n	5.9	n	n	n
CC(C(=O)NCc1ccc(F)cc1)n1ccc2cc(S(=O)(=O)N3CCCC3)ccc21 (stereo not given)	n	n	n	n	n
CC(=O)c1ccc(N2CCN(c3ccc4cc(S(=O)(=O)N5CCC(C)CC5)ccc4n3)CC2)cc1	n	12	n	n	n
O=C(Nc1ccc(C2=NCCN2)cc1)c1ccc(Cl)c(C(=O)Nc2ccc(C3=NCCN3)cc2)c1	n	n	49	n	n
CCN(CC)S(=O)(=O)c1cccc(C(=O)N/N=C2\CCCC(=O)C2)c1	n	5.8	n	n	n
O=C(Nc1ccc(Cl)c(Cl)c1)c1ccc(Cl)c(Cl)c1	n	n	n	n	n
c1csc(-c2nn3cnnc3c3ccccc23)c1	n	n	n	n	11.9
COCCCn1c(C(=O)Nc2ccc3c(c2)OCO3)cc2c(=O)n3ccccc3nc21	n	n	n	n	n
Cc1nn(CCc2n[nH]c(=S)n2-c2ccc(F)cc2)c(C)c1[N+](=O)[O-]	n	n	n	n	n
CC1CCN(Cc2c(C(=O)N/N=C/c3cc(Cl)ccc3O)nnn2-c2nonc2N)CC1	82	n	n	n	n
O=C(CCC(=O)c1ccc(Oc2ccccc2)cc1)Nc1ccc(C(=O)O)cc1	n	n	n	n	n
